Test results from publication PMC4390475 (Journal of pharmaceutical sciences, 2015).

Key:
Stability in plasma [1] = assay type: in vitro ADME; details: human plasma diluted 1:1 with PBS, 15 μM, up to 1 h, 37°C
human plasma proteins = assay: Plasma protein binding by gel filtration; assay type: in vitro ADME; details: 2 h, 37°C
In short: (§1)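 Test compound (2.65, 13.3 and 40.0 μM final) was incubated in plasma for 2 h at 37°C. Bound compound was separated on Sephadex G-25 by spin filtration (5 min, 200 × g). Eluates were run in duplicate: EDTA addition, chloroform:methanol extraction, acetonitrile precipitation, then LC-MS/MS (MRM 751 → 195, positive ESI) against 15 plasma standards from 0 to 66.7 μM. Eluate concentration was corrected for protein dilution, measured by microbiuret against BSA standards. % bound = corrected/total (mean ± SD, n = 3).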

CYP2C19 = CYP2C19 (Homo sapiens, UniProt P33261); assay: CYP inhibition in human liver microsomes; assay type: in vitro ADME; details: 1 or 10 μM test article, 20 min, 37°C
CYP2C19, sequence (P33261 whole entry): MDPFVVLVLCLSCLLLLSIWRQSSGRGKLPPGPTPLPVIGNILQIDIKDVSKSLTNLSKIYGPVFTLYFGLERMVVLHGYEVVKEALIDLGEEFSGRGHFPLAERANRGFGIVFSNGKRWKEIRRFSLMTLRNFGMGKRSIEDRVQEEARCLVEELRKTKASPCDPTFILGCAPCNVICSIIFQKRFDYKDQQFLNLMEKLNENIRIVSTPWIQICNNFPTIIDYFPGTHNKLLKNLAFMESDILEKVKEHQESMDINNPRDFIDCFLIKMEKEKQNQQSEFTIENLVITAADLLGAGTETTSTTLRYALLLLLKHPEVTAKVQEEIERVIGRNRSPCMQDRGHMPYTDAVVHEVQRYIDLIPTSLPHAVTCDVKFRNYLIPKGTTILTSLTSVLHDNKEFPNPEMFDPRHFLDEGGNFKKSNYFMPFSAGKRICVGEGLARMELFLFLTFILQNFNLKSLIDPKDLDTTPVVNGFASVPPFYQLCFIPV
In short: (§2)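 Pooled human liver microsomes (0.5 mg/mL), 2.5 mM NADPH, 3.3 mM MgCl₂, 0.1 M phosphate pH 7.4, 0.3% DMSO, probe cocktail near Km: phenacetin 25 μM (1A2), bupropion 25 μM (2B6), diclofenac 10 μM (2C9), mephenytoin 20 μM (2C19), bufuralol 10 μM (2D6), testosterone 50 μM and midazolam 4 μM (3A4). Cold acetonitrile quench; LC-MS/MS metabolite peak-area ratio over mean control ×100; n = 3.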

CYP1A2 = biological target: T1, CYP1A2 (Homo sapiens, UniProt P05177); assay: CYP inhibition in human liver microsomes; assay type: in vitro ADME; details: 1 or 10 μM test article, 20 min, 37°C
T1 sequence (P05177 1-516): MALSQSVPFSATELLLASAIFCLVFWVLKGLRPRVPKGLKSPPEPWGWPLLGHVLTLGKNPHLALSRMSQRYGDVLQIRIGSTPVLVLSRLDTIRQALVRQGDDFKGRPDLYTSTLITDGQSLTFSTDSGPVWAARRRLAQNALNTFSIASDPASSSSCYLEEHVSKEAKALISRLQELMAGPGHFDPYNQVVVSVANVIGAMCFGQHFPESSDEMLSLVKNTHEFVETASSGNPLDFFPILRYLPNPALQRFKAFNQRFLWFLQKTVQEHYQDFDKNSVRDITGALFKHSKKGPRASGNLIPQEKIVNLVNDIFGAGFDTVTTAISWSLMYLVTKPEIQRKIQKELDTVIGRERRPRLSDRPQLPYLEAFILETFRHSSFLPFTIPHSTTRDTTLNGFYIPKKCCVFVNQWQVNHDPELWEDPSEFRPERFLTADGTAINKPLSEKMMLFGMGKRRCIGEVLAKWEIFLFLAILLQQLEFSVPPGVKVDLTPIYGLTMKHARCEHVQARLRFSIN
In short: as §2

[2] = Stability in acidic aqueous buffered solutions; assay type: physicochemical; details: for stability in acidic buffer: 48 h, 25°C/60%RH
In short: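 Test compound at 10 mg/mL was held in USP buffers: hydrochloric acid (pH 1.40), acetate (pH 4.50) and phosphate (pH 6.80). Incubation was at 25°C/60% RH in sealed, light-protected glass vials. Aliquots taken at 1, 3, 6, 24 and 48 h were diluted 10-fold and analysed by LC-MS, as for the microsomal stability samples.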

[3] = orally administered, 225 mg/kg; cited from earlier work
CYP2B6 = biological target: T2, CYP2B6 (Homo sapiens, UniProt P20813); assay: CYP inhibition in human liver microsomes; assay type: in vitro ADME; details: 1 or 10 μM test article, 20 min, 37°C
T2 sequence (P20813 1-491): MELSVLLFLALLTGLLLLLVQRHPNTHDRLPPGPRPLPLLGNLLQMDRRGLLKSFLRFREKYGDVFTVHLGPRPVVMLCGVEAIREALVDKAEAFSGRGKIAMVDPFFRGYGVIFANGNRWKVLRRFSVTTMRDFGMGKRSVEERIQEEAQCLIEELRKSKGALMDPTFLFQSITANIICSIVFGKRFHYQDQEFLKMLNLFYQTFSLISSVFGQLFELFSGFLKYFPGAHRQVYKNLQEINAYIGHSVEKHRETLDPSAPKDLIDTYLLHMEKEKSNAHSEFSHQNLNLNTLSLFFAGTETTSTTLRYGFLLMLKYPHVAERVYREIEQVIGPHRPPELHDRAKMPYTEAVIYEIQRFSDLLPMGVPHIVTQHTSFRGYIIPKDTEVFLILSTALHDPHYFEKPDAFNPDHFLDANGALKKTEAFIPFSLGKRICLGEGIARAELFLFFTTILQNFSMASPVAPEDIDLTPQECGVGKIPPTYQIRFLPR
In short: as §2

rat plasma proteins = assay: Plasma protein binding by gel filtration; assay type: in vitro ADME, Sprague Dawley rat; details: 2 h, 37°C
In short: as §1

CYP3A4 = CYP3A4 (Homo sapiens, UniProt P08684); assay: CYP inhibition in human liver microsomes; assay type: in vitro ADME; details: 1 or 10 μM test article, 20 min, 37°C
CYP3A4, sequence (P08684 whole entry): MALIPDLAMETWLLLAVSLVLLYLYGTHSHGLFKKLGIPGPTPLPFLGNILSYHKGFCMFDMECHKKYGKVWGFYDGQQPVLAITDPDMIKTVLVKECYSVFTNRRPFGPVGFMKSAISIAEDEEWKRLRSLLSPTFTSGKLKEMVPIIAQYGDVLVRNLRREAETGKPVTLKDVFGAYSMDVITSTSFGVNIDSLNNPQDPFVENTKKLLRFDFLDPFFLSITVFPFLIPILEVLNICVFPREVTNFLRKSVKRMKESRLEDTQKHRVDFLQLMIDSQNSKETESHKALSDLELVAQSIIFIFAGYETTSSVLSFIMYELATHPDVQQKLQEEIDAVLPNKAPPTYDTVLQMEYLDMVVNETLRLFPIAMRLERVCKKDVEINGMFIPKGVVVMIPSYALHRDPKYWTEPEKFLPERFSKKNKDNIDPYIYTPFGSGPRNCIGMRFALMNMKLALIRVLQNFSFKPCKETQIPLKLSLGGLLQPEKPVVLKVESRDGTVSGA
In short: as §2

[4] = Metabolic stability using pooled human liver microsomes; assay type: in vitro ADME; details: 10 and 50 μM, active microsomes, up to 60 min, 37°C
Caco-2 cells = assay: Bi-directional permeability study using Caco-2 cells; details: for % Recovery of Test Article A–B (mean) / % Recovery of Test Article B-A (mean): end of experiment
CYP2C9 = CYP2C9 (Homo sapiens, UniProt P11712); assay: CYP inhibition in human liver microsomes; assay type: in vitro ADME; details: 1 or 10 μM test article, 20 min, 37°C
CYP2C9, sequence (P11712 whole entry): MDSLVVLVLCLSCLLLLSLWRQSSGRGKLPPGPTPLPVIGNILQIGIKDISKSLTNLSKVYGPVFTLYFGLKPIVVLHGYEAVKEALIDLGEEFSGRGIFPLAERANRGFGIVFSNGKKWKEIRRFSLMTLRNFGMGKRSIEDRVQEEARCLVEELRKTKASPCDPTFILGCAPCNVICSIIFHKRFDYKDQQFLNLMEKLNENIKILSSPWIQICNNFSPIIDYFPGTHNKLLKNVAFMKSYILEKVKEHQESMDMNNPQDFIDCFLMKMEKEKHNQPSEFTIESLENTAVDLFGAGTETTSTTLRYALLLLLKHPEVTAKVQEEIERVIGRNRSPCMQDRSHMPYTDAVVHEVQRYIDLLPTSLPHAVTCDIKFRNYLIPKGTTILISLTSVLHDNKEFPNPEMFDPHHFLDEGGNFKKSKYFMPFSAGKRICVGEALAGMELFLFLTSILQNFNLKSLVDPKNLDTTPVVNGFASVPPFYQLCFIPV
In short: as §2

[5] = Stability in simulated gastric fluid; assay type: in vitro ADME; details: SGF pH 1.2 with pepsin, 37°C, 60 min
In short: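 Simulated gastric fluid (pH 1.2) contained 3.2 g/L porcine pepsin, 2 g/L NaCl and 8 mL/L 6 N HCl, stored at 2–8°C and pre-warmed to 37°C. […] Reactions were stopped with 0.1 M sodium carbonate and chilled acetonitrile containing ¹³C internal standard, filtered, and analysed by LC-MS; content is expressed relative to initial.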

dog plasma proteins = assay: Plasma protein binding by gel filtration; assay type: in vitro ADME, beagle dog; details: 2.7, 13.3 and 40.0 μM, 2 h, 37°C
In short: as §1

CYP2D6 = CYP2D6 (Homo sapiens, UniProt P10635); assay: CYP inhibition in human liver microsomes; assay type: in vitro ADME; details: 1 or 10 μM test article, 20 min, 37°C
CYP2D6, sequence (P10635 whole entry): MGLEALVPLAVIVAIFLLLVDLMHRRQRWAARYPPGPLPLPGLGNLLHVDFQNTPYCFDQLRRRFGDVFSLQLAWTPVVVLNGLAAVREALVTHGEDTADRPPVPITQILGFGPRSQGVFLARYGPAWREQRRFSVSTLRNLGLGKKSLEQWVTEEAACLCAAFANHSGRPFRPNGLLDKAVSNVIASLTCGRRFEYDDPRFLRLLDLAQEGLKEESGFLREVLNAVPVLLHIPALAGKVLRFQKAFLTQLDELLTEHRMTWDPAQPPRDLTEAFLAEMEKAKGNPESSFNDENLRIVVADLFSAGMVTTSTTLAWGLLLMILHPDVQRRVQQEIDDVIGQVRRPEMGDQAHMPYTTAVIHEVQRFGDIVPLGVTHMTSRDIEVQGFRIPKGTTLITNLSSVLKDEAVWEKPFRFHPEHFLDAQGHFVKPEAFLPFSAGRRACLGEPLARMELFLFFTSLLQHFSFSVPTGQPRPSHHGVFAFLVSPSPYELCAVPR
In short: as §2

Stability in plasma [6] = assay type: in vitro ADME; details: dog plasma diluted 1:1 with PBS, 15 μM, up to 1 h, 37°C
Stability in plasma [7] = assay type: in vitro ADME; details: rat plasma diluted 1:1 with PBS, 15 μM, up to 1 h, 37°C
Stability in plasma [8] = assay type: in vitro ADME; details: mouse plasma diluted 1:1 with PBS, 15 μM, up to 1 h, 37°C
[9] = Permeability through Transwell plate not containing Caco-2 cells; assay type: in vitro ADME; details: 24-well Transwell plate not containing Caco-2 cells
In short: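 This run repeated the Caco-2 bi-directional protocol in a Transwell plate without cells. Test compound (10 and 50 μM final) in HBSS, pH 7.4, was placed in duplicate wells for each direction. Receiver aliquots were taken at 30, 60, 90 and 120 min into 10 mM EDTA and replaced with fresh medium. Donor wells were sampled at start and end for recovery. Analysis was LC-MS/MS (positive ESI, MRM), and Papp was calculated from dQ/dt, receiver volume, membrane area and initial concentration.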

P-gp = assay: Bi-directional permeability study using Caco-2 cells; details: human; for Papp A→B at 120 min, 1 μM: Caco-2, pH 6, Papp A–B (mean); for Papp B→A at 120 min, 1 μM: Caco-2, pH 7.4, Papp B-A (mean)
[10] = negative control; cited from earlier work

O=C(NCCCN(CCCCN(CCCNC(=O)c1cccc(=O)n1O)C(=O)c1cccc(=O)n1O)C(=O)c1cccc(=O)n1O)c1cccc(=O)n1O [3,4,3-LI(1,2-HOPO)]
stability in plasma (% of test article remaining) (Stability in plasma [1]): No degradation
% protein-bound (human plasma proteins; 2.65 μM): below the lower limit of quantitation
extent of plasma protein binding (rank among species) (human plasma proteins; 2.7, 13.3 and 40.0 μM): intermediate
% CYP activity relative to control (CYP2C19): none of the CYP isoforms were significantly influenced
% CYP activity relative to control (CYP1A2): none of the CYP isoforms were significantly influenced
stability in acidic buffer ([2]; acetate buffer USP pH 4.50, 10 mg/mL): stable
stability in acidic buffer ([2]; hydrochloric acid buffer USP pH 1.40, 10 mg/mL): stable
stability in hydrochloric acid buffer without pepsin ([2]; pH 1.4, 3 h): stable
stability in acidic buffer ([2]; phosphate buffer USP pH 6.80, 10 mg/mL): stable
plasma concentration [3]: less than 2 μg/mL
% CYP activity relative to control (CYP2B6): none of the CYP isoforms were significantly influenced
% protein-bound (rat plasma proteins; 2.65 μM): below the lower limit of quantitation
extent of plasma protein binding (rank among species) (rat plasma proteins; 2.7, 13.3 and 40.0 μM): lowest
% CYP activity relative to control (CYP3A4): none of the CYP isoforms were significantly influenced
% of test article remaining (metabolic stability) [4]: no loss of parent test article
% Recovery of Test Article A–B (mean) (Caco-2 cells; 10 μM + 100 μM ketoconazole): 120.6%
% Recovery of Test Article B-A (mean) (Caco-2 cells; 10 μM + 100 μM ketoconazole): 90.3%
% Recovery of Test Article A–B (mean) (Caco-2 cells; 10 μM): 112.2%
% Recovery of Test Article B-A (mean) (Caco-2 cells; 10 μM): 87.2%
% Recovery of Test Article A–B (mean) (Caco-2 cells; 50 μM + 100 μM ketoconazole): 114.9%
% Recovery of Test Article B-A (mean) (Caco-2 cells; 50 μM + 100 μM ketoconazole): 85.7%
% Recovery of Test Article A–B (mean) (Caco-2 cells; 50 μM): 105.5%
% Recovery of Test Article B-A (mean) (Caco-2 cells; 50 μM): 97.6%
concentration in the receiving wells (Caco-2 cells; 10 and 50 μM solutions, lower limit of quantitation): < 500 nM
permeability across the Caco-2 monolayer (Caco-2 cells; bi-directional, 10 and 50 μM): not permeable
% CYP activity relative to control (CYP2C9): none of the CYP isoforms were significantly influenced
% of the initial content remained in simulated gastric fluid ([5]; 1 μM): 76%
% of the initial content remained in simulated gastric fluid ([5]; 10 μM): 72%
extent of plasma protein binding (rank among species) (dog plasma proteins): greatest
% CYP activity relative to control (CYP2D6): none of the CYP isoforms were significantly influenced
stability in plasma (% of test article remaining) (Stability in plasma [6]): No degradation
stability in plasma (% of test article remaining) (Stability in plasma [7]): No degradation
stability in plasma (% of test article remaining) (Stability in plasma [8]): No degradation
permeation of the Transwell membrane in the absence of Caco-2 cells [9]: detectable levels

C[C@H]1O[C@@H](O[C@H]2[C@@H](O)C[C@H](O[C@H]3[C@@H](O)C[C@H](O[C@H]4CC[C@@]5(C)[C@H](CC[C@@H]6[C@@H]5C[C@@H](O)[C@]5(C)[C@@H](C7=CC(=O)OC7)CC[C@]65O)C4)O[C@@H]3C)O[C@@H]2C)C[C@H](O)[C@@H]1O [digoxin, reference compound]
Papp A→B at 120 min, 1 μM (P-gp; 1 μM + 100 μM ketoconazole): 3.7 ×10⁻⁶ cm/s
Papp A→B at 120 min, 1 μM (P-gp; 1 μM, control): 3.1 ×10⁻⁶ cm/s
Papp B→A at 120 min, 1 μM (P-gp; 1 μM + 100 μM ketoconazole): 1.8 ×10⁻⁶ cm/s
Papp B→A at 120 min, 1 μM (P-gp; 1 μM, control): 8.6 ×10⁻⁶ cm/s

CC(C)NCC(O)COc1cccc2ccccc12 (stereo not drawn) [propranolol]
stability in gastric fluid [10]: stable
